Results as given in ChEMBL document CHEMBL4229494, “Novel tertiary sulfonamides as potent anti-cancer agents” (Bioorg Med Chem, 2018).
In brackets after ≈: the same amount, converted by molar mass. Blank lines part the entries; values can stand above or below the compound they belong to.

Legend:
[1] = Inhibition of Wnt3A-induced Wnt transcription (unknown origin) expressed in HEK293 cells coexpressing TK-driven Rluc after 20 to 22 hrs by super-top flash reporter gene assay; type: cell-based; settings: Homo sapiens
Procedure, shortened: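 HEK-293 cells (DMEM, 10% FBS) were co-transfected with Super(8x)TOPflash, a Wnt3A expression vector and TK-driven Renilla luciferase. After 8 h at 37 °C, 5% CO2, cells were seeded at 25,000/well and treated at 1.6, 8, 40, 200, 1000 or 5000 nM, or with DMSO, for 20-22 h in triplicate. Firefly/Renilla luminescence was taken relative to DMSO, and IC50 was found by nonlinear regression.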

[2] = Solubility of the compound; type: physicochemical
[3] = Lipophilicity, log D of the compound at pH 3; type: physicochemical; settings: buffer
[4] = Lipophilicity, log D of the compound at pH 7; type: physicochemical; settings: buffer
MDA-MB-231 [5] = assay: Antitumor activity against human MDA-MB-231 cells xenografted in athymic nude mouse assessed as average tumor volume at 20 mg/kg, ip qd administered every consecutive day in presence of doxorubicin at 5 mg/kg/week measured on day 35 relative to control; type: functional
MCF7 [6] = assay: Induction of apoptosis in human MCF7 cells after 24 hrs by caspase-Glo 3/7 reagent based luminescence assay; type: functional, cell-based; settings: MCF7, 24 h
Procedure, shortened: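 MCF-7 cells were plated at 25,000/well (DMEM, 10% FBS) and grown 24 h, then treated at 1.6 nM–5 µM or with DMSO for 24 h. Caspase 3/7 activity was read by Caspase-Glo 3/7 luminescence. Triplicate signals relative to DMSO were analysed by nonlinear regression.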

[7] = Metabolic stability in human liver microsomes measured at > 60 mins in presence of NADPH by HPLC analysis; type: ADME, microsome; settings: 1 h
MDA-MB-231 [8] = assay: Antiproliferative activity against human MDA-MB-231 cells after 24 hrs by SYBR green dye based fluorescence assay; type: functional, cell-based; settings: MDA-MB-231, 24 h
Procedure, shortened: (§1)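 Cells were plated at 500/well in DMEM/10% FBS and allowed to attach for 24 h at 37 °C, 5% CO2. They were then exposed to 1.6 nM–5 µM or DMSO. One plate was harvested every 24 h over 7 days and frozen at -20 °C. DNA was quantified by SYBR Green fluorescence (Ex495/Em535). Triplicate values relative to DMSO went to nonlinear regression for IC50.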

MCF7 [9] = assay: Antiproliferative activity against human MCF7 cells after 24 hrs by SYBR green dye based fluorescence assay; type: functional, cell-based; settings: MCF7, 24 h; procedure, shortened: as §1
MCF7 [10] = assay: Potentiation of doxorubicin-induced antiproliferative activity against human MCF7 cells at 8 nM after 72 hrs by SYBR green dye based fluorescence assay relative to control; type: functional
Procedure, shortened: (§2)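 Cells were plated at 2,000/well (DMEM, 10% FBS) and incubated 24 h at 37 °C, 5% CO2. Test compound at 1.6 nM–2 µM was given with or without doxorubicin (MCF-7: 1.6 nM–2 µM; MDA-MB-231: 4 nM–5 µM), or DMSO, for 72 h. DNA was measured by SYBR Green fluorescence (Ex495/Em535). Triplicate values relative to DMSO were used for IC50 and Chou-Talalay combination index analysis.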

MDA-MB-231 [11] = assay: Potentiation of doxorubicin-induced antiproliferative activity against human MDA-MB-231 cells at 8 nM after 72 hrs by SYBR green dye based fluorescence assay relative to control; type: functional; procedure, shortened: as §2
MCF7 [12] = assay: Synergistic antiproliferative activity against human MCF7 cells assessed as combination index at 8 nM after 72 hrs in presence of doxorubicin by SYBR green dye based fluorescence assay; type: functional; procedure, shortened: as §2
MDA-MB-231 [13] = assay: Synergistic antiproliferative activity against human MDA-MB-231 cells assessed as combination index at 8 nM after 72 hrs in presence of doxorubicin by SYBR green dye based fluorescence assay; type: functional; procedure, shortened: as §2
MCF7 [14] = assay: Synergistic antiproliferative activity against human MCF7 cells assessed as combination index at ED75 after 72 hrs in presence of doxorubicin by SYBR green dye based fluorescence assay; type: functional; procedure, shortened: as §2
MDA-MB-231 [15] = assay: Synergistic antiproliferative activity against human MDA-MB-231 cells assessed as combination index at ED75 after 72 hrs in presence of doxorubicin by SYBR green dye based fluorescence assay; type: functional; procedure, shortened: as §2
MCF7 [16] = assay: Synergistic antiproliferative activity against human MCF7 cells assessed as combination index at ED90 after 72 hrs in presence of doxorubicin by SYBR green dye based fluorescence assay; type: functional; procedure, shortened: as §2
MDA-MB-231 [17] = assay: Synergistic antiproliferative activity against human MDA-MB-231 cells assessed as combination index at ED90 after 72 hrs in presence of doxorubicin by SYBR green dye based fluorescence assay; type: functional; procedure, shortened: as §2
[18] = target: Voltage-gated inwardly rectifying potassium channel KCNH2 (Homo sapiens, UniProt Q12809); assay: Inhibition of human ERG up to 50 uM
[19] = Metabolic stability in rat liver microsomes measured at > 60 mins in presence of NADPH by HPLC analysis; type: ADME, microsome; settings: 1 h
[20] = Inhibition of human CYP450 at 50 uM; type: ADME
[21] = Oral bioavailability in rat; type: ADME, organism-based; settings: in vivo
MDA-MB-231 [22] = assay: Antitumor activity against human MDA-MB-231 cells xenografted in athymic nude mouse assessed as decrease in tumor volume at 20 mg/kg, ip qd administered for 16 consecutive days relative to control; type: functional; set-up: scale not given: the % may be the effect or the level left
MDA-MB-231 [23] = assay: Antitumor activity against human MDA-MB-231 cells xenografted in athymic nude mouse assessed as decrease in tumor volume at 20 mg/kg, ip qd administered for 16 consecutive days in presence of doxorubicin at 5 mg/kg/week relative to control; type: functional; set-up: scale not given: the % may be the effect or the level left
MDA-MB-231 [24] = assay: Antitumor activity against human MDA-MB-231 cells xenografted in athymic nude mouse assessed as average tumor volume at 20 mg/kg, ip qd administered every consecutive day in presence of doxorubicin at 5 mg/kg/week measured on day 51 (reference value: 653 +/- 192 mm3); type: functional
[25] = Drug uptake in serum of athymic nude mouse xenografted with human MDA-MB-231 cells at 20 mg/kg, ip qd administered for 16 consecutive days by HPLC/MS analysis; type: ADME, organism-based; settings: read-out: Drug uptake
Procedure, shortened: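 In the MDA-MB-231 xenografted nu/nu mice given 20 mg/kg/day i.p. for 16 days, serum drug concentration was measured by HPLC at the end of the study and confirmed by LCMS.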

Mus musculus [26] = assay: Upregulation of p53 protein expression level in tumors of athymic nude mouse xenografted with human MDA-MB-231 cells at 20 mg/kg, ip qd administered every consecutive day in presence of doxorubicin at 5 mg/kg/week measured on day 51 by Western blot analysis relative to control; type: functional
Procedure, shortened: (§3)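 MDA-MB-231 xenograft tumors were excised from nu/nu mice at study termination (day 51), after 16 days of i.p. treatment started on day 35. p53, phospho-Ser15-p53 and PARP cleavage were quantified by Western blot and compared with vehicle-treated animals.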

Mus musculus [27] = assay: Upregulation of phospho Ser15-53 protein expression level in tumors of athymic nude mouse xenografted with human MDA-MB-231 cells at 20 mg/kg, ip qd administered every consecutive day in presence of doxorubicin at 5 mg/kg/week measured on day 51 by Western blot analysis relative to control; type: functional; procedure, shortened: as §3
Mus musculus [28] = assay: Upregulation of PARP cleavage expression level in tumors of athymic nude mouse xenografted with human MDA-MB-231 cells at 20 mg/kg, ip qd administered every consecutive day in presence of doxorubicin at 5 mg/kg/week measured on day 51 by Western blot analysis relative to control; type: functional; procedure, shortened: as §3
MDA-MB-231 [29] = assay: Synergistic antitumor activity against human MDA-MB-231 cells xenografted in athymic nude mouse assessed as reduction in tumor weight at 20 mg/kg, ip qd administered every consecutive day in presence of doxorubicin at 5 mg/kg/week measured on day 51; type: functional; set-up: scale not given: the % may be the effect or the level left
MDA-MB-231 [30] = assay: Antitumor activity against human MDA-MB-231 cells xenografted in athymic nude mouse assessed as decrease in tumor volume at 5 mg/kg, ip administered per week for 16 days relative to control; type: functional; set-up: scale not given: the % may be the effect or the level left

Voltage-gated inwardly rectifying potassium channel KCNH2, sequence (Q12809 whole entry): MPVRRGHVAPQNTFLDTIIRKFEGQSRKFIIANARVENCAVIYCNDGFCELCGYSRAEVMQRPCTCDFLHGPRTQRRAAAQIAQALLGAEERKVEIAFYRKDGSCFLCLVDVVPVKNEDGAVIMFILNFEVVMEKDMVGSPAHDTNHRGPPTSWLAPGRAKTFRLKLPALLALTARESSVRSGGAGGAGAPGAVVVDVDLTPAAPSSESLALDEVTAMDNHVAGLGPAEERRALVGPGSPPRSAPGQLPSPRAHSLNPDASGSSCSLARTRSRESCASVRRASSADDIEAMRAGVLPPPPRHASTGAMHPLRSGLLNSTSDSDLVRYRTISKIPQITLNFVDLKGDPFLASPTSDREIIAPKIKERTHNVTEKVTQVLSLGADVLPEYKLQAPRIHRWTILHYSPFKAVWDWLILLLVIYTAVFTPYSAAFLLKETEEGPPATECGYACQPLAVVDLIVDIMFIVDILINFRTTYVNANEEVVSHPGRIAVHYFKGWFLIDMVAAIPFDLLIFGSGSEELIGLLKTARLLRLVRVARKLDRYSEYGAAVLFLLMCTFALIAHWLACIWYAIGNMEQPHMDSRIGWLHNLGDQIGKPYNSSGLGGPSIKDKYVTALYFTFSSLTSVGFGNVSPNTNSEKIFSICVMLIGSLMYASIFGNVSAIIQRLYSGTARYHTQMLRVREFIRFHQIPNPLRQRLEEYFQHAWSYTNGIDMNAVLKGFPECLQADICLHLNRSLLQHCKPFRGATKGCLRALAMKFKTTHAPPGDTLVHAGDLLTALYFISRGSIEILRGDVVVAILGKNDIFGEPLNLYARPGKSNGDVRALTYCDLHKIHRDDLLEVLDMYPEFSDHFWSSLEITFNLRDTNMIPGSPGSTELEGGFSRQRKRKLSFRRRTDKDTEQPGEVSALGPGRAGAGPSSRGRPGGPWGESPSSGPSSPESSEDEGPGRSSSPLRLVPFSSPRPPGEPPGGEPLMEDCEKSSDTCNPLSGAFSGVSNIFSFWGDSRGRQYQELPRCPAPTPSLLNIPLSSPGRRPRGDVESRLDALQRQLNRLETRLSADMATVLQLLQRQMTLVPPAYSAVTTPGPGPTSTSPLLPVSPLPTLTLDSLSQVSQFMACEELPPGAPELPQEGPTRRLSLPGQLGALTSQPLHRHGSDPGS

IC50 [1]: > 5000 nM
SMILES: O=C1CCCN1c1ccc(S(=O)(=O)N2CCCc3ncccc32)cc1

IC50 [1]: 634 nM
SMILES: O=C1CCCN1c1ccc(S(=O)(=O)N2CCc3ccccc3C2)cc1

IC50 [1]: 15 nM
solubility [2]: 19 µM (≈ 6.49 µg/mL)
logD [3]: 1.5
logD [4]: 2.9
SMILES: O=S(=O)(c1ccc(N2CCC=N2)cc1)N1CCCc2ccccc21

EC50 (MCF7 [6]): 13 nM
Stability [7]: Stable
IC50 [1]: 11 nM
IC50 (MDA-MB-231 [8]): 13 nM
IC50 (MCF7 [9]): 10 nM
solubility [2]: 28.2 µM (≈ 10.5 µg/mL)
logD [3]: 1.9
logD [4]: 1.9
Stability [19]: Stable
inhibition (INH) [20]: Not Active
bioavailability [21]: 15 to 20%
concentration at 16 days [25]: 200 ng/mL
SMILES: CN1CCN(S(=O)(=O)c2ccc(N3CCCC3=O)cc2)c2ccccc21
Activity (MDA-MB-231 [5]): 154 mm3
fold change (FC) (MCF7 [10]): 2 - 3
fold change (FC) (MDA-MB-231 [11]): 2 - 3
CI (MCF7 [12]): <1
CI (MDA-MB-231 [13]): <1
CI (MCF7 [14]): 0.75
CI (MDA-MB-231 [15]): 0.68
CI (MCF7 [16]): 0.97
CI (MDA-MB-231 [17]): 0.72
inhibition (INH) [18]: Not Active
Activity (MDA-MB-231 [22]): 91.5%
Activity (MDA-MB-231 [23]): 93.7 - 96.2%
Activity (MDA-MB-231 [24]): 24.7 mm3
fold change (FC) (Mus musculus [26]): 1.5
fold change (FC) (Mus musculus [27]): 3
fold change (FC) (Mus musculus [28]): 30
Activity (MDA-MB-231 [29]): 93.7%

IC50 [1]: 13 nM
solubility [2]: 2.9 µM (≈ 1.13 µg/mL)
logD [3]: 3.1
logD [4]: 3.1
SMILES: O=C1CCCN1c1ccc(S(=O)(=O)N2CCCc3cc(Cl)ccc32)cc1

IC50 [1]: 1650 nM
SMILES: O=S(=O)(c1ccc(-n2cccn2)cc1)N1CCCc2ccccc21

IC50 [1]: > 5000 nM
SMILES: O=C1CCCN1c1ccc(S(=O)(=O)N2CCCCC2)cc1

IC50 [1]: > 5000 nM
SMILES: O=C1CCCN1c1ccc(S(=O)(=O)Nc2cccc3ccccc23)cc1

EC50 (MCF7 [6]): 6 nM
IC50 [1]: 7 nM
IC50 (MDA-MB-231 [8]): 16 nM
IC50 (MCF7 [9]): 4 nM
SMILES: CN1CCN(S(=O)(=O)c2ccc(N3CCCC3)cc2)c2ccccc21

IC50 [1]: 20 nM
solubility [2]: < 0.5 µM
logD [3]: 3.6
logD [4]: 3.7
SMILES: O=S(=O)(c1ccc(N2CCCC2)cc1)N1CCCc2ccccc21

IC50 [1]: > 5000 nM
SMILES: O=C1CCCCN1c1ccc(S(=O)(=O)N2CCCc3ccccc32)cc1

SMILES: COc1cccc2c1C(=O)c1c(O)c3c(c(O)c1C2=O)C[C@@](O)(C(=O)CO)C[C@@H]3O[C@H]1C[C@H](N)[C@H](O)[C@H](C)O1 [DOXORUBICIN]
Activity (MDA-MB-231 [30]): 84.3%

IC50 [1]: > 5000 nM
SMILES: O=C1CCCN1c1ccc(S(=O)(=O)N2CCN(CCO)c3ccccc32)cc1

IC50 [1]: > 5000 nM
SMILES: O=C1CCCN1c1ccc(S(=O)(=O)N2CCc3ccccc32)cc1

EC50 (MCF7 [6]): 307 nM
IC50 [1]: 660 nM
IC50 (MDA-MB-231 [8]): 608 nM
IC50 (MCF7 [9]): 318 nM
SMILES: CC(C)(C)c1ccc2c(c1)CCCN2S(=O)(=O)c1ccc(N2CCCC2=O)cc1
